{"data": "Results of several laboratories", "note": "Each line is one published result; the experiments were not run side by side."}
{"Structure (SMILES)": "C[C@@H](Oc1ccc(S(C)(=O)=O)cc1C(=O)N1C[C@@H]2C[C@]2(c2cc(C(F)(F)F)on2)C1)C(F)(F)F", "host": "human", "matrix": "plasma", "route": "oral", "dose": "10 mg", "notes": "single dose, fed", "endpoint": "CL/F", "value": "73.1 mL/min"}
{"Structure (SMILES)": "N#Cc1cccc(-c2ccc3ncc(-c4cc(F)cc(F)c4)c(N4CCC(N)CC4)c3c2)c1O", "host": "human", "matrix": "plasma", "route": "intravenous", "dose": "50 µg", "endpoint": "clearance", "value": "85 mL/min"}
{"Structure (SMILES)": "CN1CCC(COc2cnc(-c3cccc(Cn4nc(-c5cccc(C#N)c5)ccc4=O)c3)nc2)CC1", "host": "human", "matrix": "plasma", "route": "intravenous", "notes": "single dose", "endpoint": "clearance", "value": "~3 mL/min/kg"}
{"Structure (SMILES)": "C=CC(=O)NC1CCN(c2ncc3ncnc(Nc4ccc(Oc5ccc6c(c5)ncn6C)c(C)c4)c3n2)CC1", "host": "male human", "matrix": "plasma", "route": "intravenous", "dose": "100 µg", "notes": "single dose, healthy volunteers", "endpoint": "clearance", "value": "106 mL/min"}
{"Structure (SMILES)": "COc1ccc(F)cc1C(=O)NCc1ccc(-c2nn([C@@H](C)C(F)(F)F)c(N)c2C(N)=O)cc1", "host": "male human", "matrix": "urine", "route": "oral", "dose": "200 mg", "endpoint": "renal clearance", "value": "4.83 mL/min"}
{"Structure (SMILES)": "CC(C)C[C@H](NC(=O)[C@H](CC(C)C)NC(=O)[C@H](Cc1c[nH]c2ccccc12)NC(=O)[C@H](CCC(=O)O)NC(=O)[C@@H](NC(=O)[C@H](Cc1ccccc1)NC(=O)[C@H](CCC(=O)O)NC(=O)[C@H](CCCCNC(=O)COCCOCCNC(=O)COCCOCCNC(=O)CC[C@H](NC(=O)CCCCCCCCCCCCCCCCCCC(=O)O)C(=O)O)NC(=O)[C@H](C)NC(=O)[C@H](CCCCN)NC(=O)[C@H](CCCCN)NC(=O)[C@H](CCC(=O)O)NC(=O)[C@H](CC(=O)O)NC(=O)[C@H](CC(C)C)NC(=O)[C@H](Cc1ccc(O)cc1)NC(=O)[C@H](CCCCN)NC(=O)[C@H](CO)NC(=O)[C@H](Cc1ccc(O)cc1)NC(=O)[C@H](CC(=O)O)NC(=O)[C@H](CO)NC(=O)[C@@H](NC(=O)[C@H](Cc1ccccc1)NC(=O)[C@@H](NC(=O)CNC(=O)[C@H](CCC(N)=O)NC(=O)C(C)(C)NC(=O)[C@@H](N)Cc1c[nH]cn1)[C@@H](C)O)[C@@H](C)O)C(C)C)C(=O)N[C@@H](CCC(=O)O)C(=O)NCC(=O)NCC(=O)N1CCC[C@H]1C(=O)N[C@@H](CO)C(=O)N[C@@H](CO)C(=O)NCC(N)=O", "host": "human", "matrix": "plasma", "route": "subcutaneous", "dose": "16 mg", "notes": "multiple doses, once daily, steady state, patients", "endpoint": "CL/F", "value": "0.333 mL/min"}
{"Structure (SMILES)": "CN(C)C(=O)c1cc2cnc(Nc3ccc(N4CCNCC4)cn3)nc2n1C1CCCC1", "host": "human", "matrix": "plasma", "route": "oral", "notes": "multiple doses, steady state, patients", "endpoint": "CL/F", "value": "343 mL/min"}
{"Structure (SMILES)": "OC[C@H]1O[C@@H](c2cc(Cc3ccc(C4CC4)cc3)c(Cl)c3c2CCO3)[C@H](O)[C@@H](O)[C@@H]1O", "host": "human", "matrix": "plasma", "route": "oral", "dose": "0.3 mg", "notes": "single dose, fed, healthy volunteers", "endpoint": "CL/F", "value": "173 mL/min"}
{"Structure (SMILES)": "COc1ccc2c(c1)CN(C(=O)CCN1CCC(Cc3ccccc3)CC1)CC[S@@+]2[O-]", "host": "male human", "matrix": "plasma", "route": "intravenous", "dose": "0.4 mg/kg", "notes": "healthy volunteers", "endpoint": "clearance", "value": "162 mL/min"}
{"Structure (SMILES)": "CC(C)n1c(C2CCNCC2)nc2c([N+](=O)[O-])c(Br)c(Br)cc21", "host": "human", "matrix": "urine", "route": "oral", "dose": "75 mg", "notes": "single dose", "endpoint": "renal clearance", "value": "13.7 mL/min"}
